14 compounds from ChEMBL document CHEMBL1142459, “Design and synthesis of a novel series of pyranonaphthoquinones as topoisomerase II catalytic inhibitors” (J Med Chem, 2008) can be followed below.

Active and inactive are the calls of the source. The rule behind the calls is not given here.

Assay [1] addresses DNA topoisomerase 2-alpha (Homo sapiens) (UniProt P11388). Kind of assay: Inhibition of human topoisomerase 2 alpha-mediated Crithidia fasciculate kDNA decatenation at 100 uM.
Assay [2] shares this target. Kind of assay: Inhibition of human topoisomerase 2 alpha-mediated bacterial plasmid DNA relaxation assessed as pRYG negative supercoiled form at 100 uM.
Assay [3] shares this target. Kind of assay: Inhibition of human topoisomerase 2 alpha-mediated bacterial plasmid DNA relaxation assessed as pRYG negative supercoiled form added 100 uM after relaxation.
The test system of another assay is Nucleic Acid. Kind of assay: DNA intercalative activity assessed retardation in migration of negatively supercoiled small circular Escherichia coli pBSKS in agarose gel electrophoresis at 100 uM. Type of assay: nucleic-acid assay. The essentials:
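250 ng negatively supercoiled pBSKS incubated 10 min at 37 °C with compound at 100 µM in 1% (v/v) DMSO; ethidium bromide 1 µg/mL as intercalator control. Run on 1% agarose in 1× TBE without ethidium bromide at 0.5 V/cm (low field); retardation of migration scored.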

Chain of DNA topoisomerase 2-alpha (Homo sapiens) (P11388 whole entry): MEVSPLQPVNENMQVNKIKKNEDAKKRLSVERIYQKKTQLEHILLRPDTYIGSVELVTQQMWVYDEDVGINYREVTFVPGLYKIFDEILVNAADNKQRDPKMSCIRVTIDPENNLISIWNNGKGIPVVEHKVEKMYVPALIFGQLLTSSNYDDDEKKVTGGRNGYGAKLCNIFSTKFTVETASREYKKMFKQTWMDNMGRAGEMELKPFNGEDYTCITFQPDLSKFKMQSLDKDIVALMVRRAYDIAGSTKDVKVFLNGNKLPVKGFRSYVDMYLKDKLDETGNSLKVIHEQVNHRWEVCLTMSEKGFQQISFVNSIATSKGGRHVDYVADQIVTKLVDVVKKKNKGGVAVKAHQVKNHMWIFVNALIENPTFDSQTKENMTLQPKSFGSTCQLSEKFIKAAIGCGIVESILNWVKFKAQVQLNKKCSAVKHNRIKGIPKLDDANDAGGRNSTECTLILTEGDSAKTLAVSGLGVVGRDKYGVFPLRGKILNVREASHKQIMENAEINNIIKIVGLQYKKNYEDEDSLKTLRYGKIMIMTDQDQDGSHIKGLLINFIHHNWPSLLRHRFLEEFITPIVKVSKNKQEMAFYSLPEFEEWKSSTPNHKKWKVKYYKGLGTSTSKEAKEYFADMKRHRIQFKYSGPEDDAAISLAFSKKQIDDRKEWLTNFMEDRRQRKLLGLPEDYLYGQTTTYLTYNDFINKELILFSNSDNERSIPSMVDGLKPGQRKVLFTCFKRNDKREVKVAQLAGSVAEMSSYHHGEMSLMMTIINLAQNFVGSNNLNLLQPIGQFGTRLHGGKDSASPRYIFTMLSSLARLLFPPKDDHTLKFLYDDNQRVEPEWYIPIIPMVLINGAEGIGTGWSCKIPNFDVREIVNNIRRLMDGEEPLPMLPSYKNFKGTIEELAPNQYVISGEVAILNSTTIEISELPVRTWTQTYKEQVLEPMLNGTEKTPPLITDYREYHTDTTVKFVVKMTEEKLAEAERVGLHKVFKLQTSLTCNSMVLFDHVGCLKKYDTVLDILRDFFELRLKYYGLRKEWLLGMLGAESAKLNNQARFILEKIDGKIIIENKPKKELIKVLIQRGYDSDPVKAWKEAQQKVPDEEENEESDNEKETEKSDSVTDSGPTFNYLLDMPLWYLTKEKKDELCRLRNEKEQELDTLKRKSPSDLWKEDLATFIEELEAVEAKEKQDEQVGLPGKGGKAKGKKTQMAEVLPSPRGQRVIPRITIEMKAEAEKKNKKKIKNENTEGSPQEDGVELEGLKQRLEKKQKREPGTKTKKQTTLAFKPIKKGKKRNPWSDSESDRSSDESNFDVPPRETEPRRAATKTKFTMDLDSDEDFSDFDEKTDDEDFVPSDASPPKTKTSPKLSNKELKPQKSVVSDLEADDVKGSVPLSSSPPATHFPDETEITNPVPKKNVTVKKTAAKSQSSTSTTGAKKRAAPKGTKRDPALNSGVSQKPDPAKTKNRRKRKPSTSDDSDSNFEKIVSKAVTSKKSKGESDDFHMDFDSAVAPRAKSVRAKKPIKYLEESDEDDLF

As for `CC1(C)OC2=C(C(=O)c3ccccc3C2=O)[C@H]2c3cc(Br)cc(Br)c3OC[C@H]21`, the outcome in assay [1] and in assay [2] was Active. The outcome (in assay [3]; with Nucleic Acid) was inactive.
As for `C[C@H]1CC[C@H]2[C@H](C1)C1=C(OC2(C)C)c2ccccc2C(=O)C1=O`, the result (in assay [1]; in assay [2]; in assay [3]; in the assay on Nucleic Acid) was inactive.
For `COc1cc([C@@H]2c3cc4c(cc3[C@@H](O[C@@H]3O[C@@H]5CO[C@@H](C)O[C@H]5[C@H](O)[C@H]3O)[C@H]3COC(=O)[C@H]23)OCO4)cc(OC)c1O`, the outcome (in assay [2]; with Nucleic Acid) was inactive. In addition, the outcome in assay [3] was Active.
As to `C[C@H]1CC[C@@H]2[C@@H]1C1=C(OC2(C)C)c2ccccc2C(=O)C1=O`, the result (in assay [1]; in assay [2]; in assay [3]; in the assay with Nucleic Acid) was inactive.
As to `C[C@@H]1CC[C@H]2[C@H]1C1=C(OC2(C)C)C(=O)c2ccccc2C1=O`, the result (in assay [1]; in assay [2]; in assay [3]; in the assay with Nucleic Acid) was inactive.
`COc1ccc2c(c1)OC[C@@H]1[C@H]2C2=C(OC1(C)C)C(=O)c1ccccc1C2=O`: the outcome in assay [1] and in assay [2] was Active. Also, the outcome (in assay [3]; in the assay on Nucleic Acid) was inactive.
Take `COc1ccc2c(c1)OC[C@H]1[C@@H]2C2=C(OC1(C)C)c1ccccc1C(=O)C2=O`: the result in assay [1] and in assay [2] was Active. Moreover, the outcome (in assay [3]; in the assay with Nucleic Acid) was inactive.
Consider `CC1(C)OC2=C(C(=O)c3ccccc3C2=O)[C@H]2c3cc(Br)ccc3OC[C@H]21`, for which the result in assay [1] and in assay [2] was Active. Besides, the result (in assay [3]; with Nucleic Acid) was inactive.
In the case of `Cc1c2ccncc2c(C)c2c1[nH]c1ccccc12`, the outcome (in assay [2]; with Nucleic Acid) was Active. The result in assay [3] was inactive.
As to `C[C@@H]1CC[C@@H]2[C@@H](C1)C1=C(OC2(C)C)C(=O)c2ccccc2C1=O`, the outcome (in assay [1]; in assay [2]; in assay [3]; in the assay on Nucleic Acid) was inactive.
Consider `CC1(C)OC2=C(C(=O)C(=O)c3ccccc32)[C@@H]2c3cc(Br)ccc3OC[C@@H]21`, for which the outcome in assay [1] and in assay [2] was Active. In addition, the result (in assay [3]; in the assay on Nucleic Acid) was inactive.
Turning to `CC1(C)OC2=C(C(=O)C(=O)c3ccccc32)[C@@H]2c3c(ccc4ccccc34)OC[C@@H]21`, the outcome in assay [1] and in assay [2] was Active. Besides, the outcome (in assay [3]; in the assay on Nucleic Acid) was inactive.
As for `CC1(C)OC2=C(C(=O)c3ccccc3C2=O)[C@H]2c3c(ccc4ccccc34)OC[C@H]21`, the outcome (in assay [1]; in assay [2]; in assay [3]; in the assay with Nucleic Acid) was inactive.
As for `CC[n+]1c(-c2ccccc2)c2cc(N)ccc2c2ccc(N)cc21`, the outcome in the assay with Nucleic Acid was Active.
